Here are results for nine compounds from ChEMBL document CHEMBL1671831, “TSPO 18 kDa (PBR) Targeted Photosensitizers for Cancer Imaging (PET) and PDT” (ACS Med Chem Lett, 2011).

Activity calls are given as the source filed them. The rule behind the calls is not given here.

The target in data set [1] is T1, Translocator protein (Homo sapiens, UniProt P30536). The experiment in a line: Displacement of [3H]-PK11195 from PBR after 1 hr by scintillation counting.
Data set [2] can be described thus: Drug level in […] cells xenografted BALB/c mouse gut after 24 hrs by microPET analysis. The settings on record: in vivo. The format is ADME, cell-based. The essentials:
(§1)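 Balb/c mice bearing EMT6 tumours given the 124I-labelled agent. Uptake in organs and tumour taken by biodistribution 24 h after injection, with microPET coronal emission imaging. Mean with standard deviation.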
(In xenograft studies the graft and the host belong to different species.)

Data set [3] has as its system Blood. The experiment in a line: Drug level in […] cells xenografted BALB/c mouse blood after 24 hrs by microPET analysis. Format: ADME, cell-based. Particulars: in vivo. The essentials: as §1
The test system of data set [4] is Lung. The experiment in a line: Drug level in […] cells xenografted BALB/c mouse lungs after 24 hrs by microPET analysis. The format is ADME, cell-based. The settings on record: in vivo. The essentials: as §1
Data set [5] deals with Kidney. The experiment in a line: Drug level in […] cells xenografted BALB/c mouse kidney after 24 hrs by microPET analysis. The format is ADME, cell-based. Particulars: in vivo. The gist of the method: as §1
Data set [6] relates to Brain. Briefly: Drug level in […] cells xenografted BALB/c mouse brain after 24 hrs by microPET analysis. The settings on record: in vivo. Format: ADME, cell-based. The essentials:
as §1

Data set [7] deals with Spleen. Briefly: Drug level in […] cells xenografted BALB/c mouse spleen after 24 hrs by microPET analysis. Format: ADME, cell-based. Particulars: in vivo. The essentials: as §1
The test system of data set [8] is Stomach. Briefly: Drug level in […] cells xenografted BALB/c mouse stomach after 24 hrs by microPET analysis. Format: ADME, cell-based. Particulars: in vivo. The gist of the method: as §1
Data set [9] has as its system Muscle tissue. Briefly: Drug level in […] cells xenografted BALB/c mouse muscle after 24 hrs by microPET analysis. The format is ADME, cell-based. The settings on record: in vivo. The essentials: as §1
Data set [10] deals with Heart. The experiment in a line: Drug level in […] cells xenografted BALB/c mouse heart after 24 hrs by microPET analysis. The format is ADME, cell-based. The settings on record: in vivo. The essentials: as §1
For data set [11], the system named is Liver. Briefly: Drug level in […] cells xenografted BALB/c mouse liver after 24 hrs by microPET analysis. The format is ADME, cell-based. The settings on record: in vivo. The essentials:
as §1

The target in data set [12] is T1, Translocator protein. Briefly: Binding affinity to PBR.
Data set [13] deals with MDA-MB-231. The experiment in a line: Antitumor activity against human MDA-MB-231 cells xenografted in SCID mouse assessed as tumor free mouse at 5 umol/kg measured on day 60. Format: functional.
In data set [14] the test system is MDA-MB-231. The experiment in a line: Cellular uptake in human MDA-MB-231 cells at 0.1 uM by fluorescence spectroscopy. The format is ADME, cell-based. The settings on record: mda-mb-231, 0.1 µM. The gist of the method:
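MDA-MB-231 cells. Uptake measured by fluorescence spectroscopy with excitation at 412 nm and emission scanned from 550 to 750 nm (maximum at 678 nm). Conjugate uptake compared with and without the TSPO ligand PK 11195 analogue.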

In data set [15] the test system is MDA-MB-231. The experiment in a line: Drug level in human MDA-MB-231 cells xenografted in SCID mouse after 24 hrs by microPET analysis. The format is functional, cell-based. The gist of the method:
(§2)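 Scid mice bearing MDA-231 tumours given the 124I-labelled conjugate at 50 μCi (about 40 ng) per mouse. MicroPET coronal emission imaging at 24, 48, 72 and 96 h after injection, plus biodistribution with three mice per group. Mean with standard deviation.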

Data set [16] is described as follows: Drug level in human U87 cells xenografted in BALB/c mouse after 24 hrs […]. The format is ADME, cell-based, U-87MG ATCC. The settings on record: in vivo, in the assay text read “nude mouse” for “BALB/c mouse”. The gist of the method: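 Nude mice bearing U87 tumours given the 124I-labelled agent. Tumour and organ uptake taken by biodistribution 24 h after injection. Mean with standard deviation.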

In data set [17] the test system is MDA-MB-231. The experiment in a line: Drug level in human MDA-MB-231 cells xenografted in SCID mouse after 48 to 96 hrs by microPET analysis. The settings on record: tested as the 124I-labelled form. Format: functional, cell-based. The gist of the method: as §2

T1 sequence (P30536 whole entry): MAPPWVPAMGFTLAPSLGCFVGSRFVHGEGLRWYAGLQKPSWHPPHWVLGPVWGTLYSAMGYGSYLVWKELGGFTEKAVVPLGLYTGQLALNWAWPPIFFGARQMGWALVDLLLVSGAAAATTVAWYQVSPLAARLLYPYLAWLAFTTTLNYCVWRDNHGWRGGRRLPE

In general, IC50 refers to the concentration that gives 50% inhibition. Low readings indicate greater potency, high ones weaker potency. In [1], `C=Cc1c(C)c2cc3nc(c4c5[nH]c(cc6nc(cc1[nH]2)C(C)=C6CC)c(C)c5C(=O)C4)[C@@H](CCC(=O)NCCNC(=O)c1cc2ccccc2c(-c2ccccc2I)n1)[C@@H]3C` gave an IC50 of 2200 nM.

The compound `C=Cc1c(C)c2cc3nc(c4c5[nH]c(cc6nc(cc1[nH]2)C(C)=C6CC)c(C)c5C(=O)C4)[C@@H](CCC(=O)N(C)CCN(C)C(=O)c1cc2ccccc2c(-c2ccccc2I)n1)[C@@H]3C` had an IC50 in data set [1] of 1000 nM.

Consider `CCC(C)N(C)C(=O)c1cc2ccccc2c(-c2ccccc2I)n1` (stereo unspecified), for which the Drug uptake entry in data set [2], in data set [3], in data set [4], in data set [5], in data set [6] and in [7] was “Not Active” throughout. The Drug uptake entry in data set [8], in data set [9], in data set [10] and in data set [11] was “Not Active” each time. The compound also gave a 50% inhibitory concentration (IC50) in [1] of 620 nM.

One may read the Kd as the free concentration of one partner at which half of the binding sites on the other are occupied at equilibrium, for simple one-to-one binding. A low value points to higher affinity. Turning to `C=Cc1c(C)c2cc3nc(c4c5[nH]c(cc6nc(cc1[nH]2)C(C)=C6CC)c(C)c5C(=O)C4)[C@@H](CCC(=O)NCCCCCCNC(=O)c1cc2ccccc2c(-c2ccccc2I)n1)[C@@H]3C`, in data set [12], binding was put at a Kd of 40 nM. Also, in [13], the Activity was 20%. Besides, the Drug uptake entry in data set [14] is given as “Active”. For the same compound, the half-inhibitory concentration (IC50) in [1] was 310 nM. Moreover, in [15], the Drug uptake result was “Active”.

For the compound `CCC(C)N(C)C(=O)c1cc2ccccc2c(-c2ccccc2[124I])n1` (stereo unspecified), the Drug uptake result in data set [16] is recorded as “Not Active”.

As for `C=Cc1c(C)c2cc3nc(c4c5[nH]c(cc6nc(cc1[nH]2)C(C)=C6CC)c(C)c5C(=O)C4)[C@@H](CCC(=O)NCCCCCCN)[C@@H]3C`, the Activity in data set [13] was determined as 0%. For the same compound, the Drug uptake result in [14] was “Active”. The same compound gave an IC50 in [1] of 25000 nM.

Turning to `CCCCCCOC(C)c1c(C)c2cc3nc(c4c5[nH]c(cc6nc(cc1[nH]2)C(C)=C6CC)c(C)c5C(=O)C4)[C@@H](CCC(=O)NCCCCCCNC(=O)c1cc2ccccc2c(-c2ccccc2I)n1)[C@@H]3C` (stereo partly specified), the Drug uptake entry in data set [17] and in data set [15] was “Active” in each case.

As to `C=Cc1c(C)c2cc3nc(c4c5[nH]c(cc6nc(cc1[nH]2)C(C)=C6CC)c(C)c5C(=O)C4)[C@@H](CCC(=O)NCCN)[C@@H]3C`, the half-inhibitory concentration (IC50) in [1] came out at 5600 nM.

The compound `C=Cc1c(C)c2cc3nc(c4c5[nH]c(cc6nc(cc1[nH]2)C(C)=C6CC)c(C)c5C(=O)C4)[C@@H](CCC(=O)N(C)CCCCCCN(C)C(=O)c1cc2ccccc2c(-c2ccccc2I)n1)[C@@H]3C` returned an IC50 in data set [1] of 210 nM.
